# SIRT5 inh – sirtuin-5 (human) deacylase inhibition. AID 652115. inhibition, % at 15 µM. Purified SirT5, succinyl-peptide AMC, trypsin-coupled fluorescence. 1.1% of 330,000 active; in the data active = inhibition above about 15%
# Target sequence (Q9NXA8 whole entry, looked up): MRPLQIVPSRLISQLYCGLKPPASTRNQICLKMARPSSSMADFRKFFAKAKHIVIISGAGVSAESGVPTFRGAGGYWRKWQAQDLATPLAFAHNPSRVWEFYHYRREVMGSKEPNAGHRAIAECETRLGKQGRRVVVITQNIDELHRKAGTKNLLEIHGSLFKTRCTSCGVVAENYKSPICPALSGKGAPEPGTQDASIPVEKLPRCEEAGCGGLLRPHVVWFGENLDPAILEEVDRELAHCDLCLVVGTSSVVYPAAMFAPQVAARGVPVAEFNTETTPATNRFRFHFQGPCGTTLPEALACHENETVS
# ERAP1 HTS inh – ERAP1 (human) enzyme inhibition. recombinant ERAP1, Leu-AMC fluorescence, 60 min. inhibition, % at 10.7 µM. 0.15% of 340,000 active. AID 652197;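 active = mean replicate inhibition of at least 30%, or all replicates individually reaching that 30% level; inactive = mean below 30% and not every replicate reaching it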;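 note: 0% = neutral control wells and 100% = L-leucinethiol positive control wells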
# FGF22 binding – binders of recombinant human FGF22 by thermal shift | activity (Tm shift, normalised), % at 9.99 µM | SYPRO orange fluorescence; percent of sucrose octasulfate shift, DMSO zero | 1.5% of 340,000 active;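 active = mean Tm shift, scaled 0 neutral to 100 positive control, at about 1.3% or above, every replicate too, limit read from the data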
# Target sequence (Q9HCT0 whole entry, looked up): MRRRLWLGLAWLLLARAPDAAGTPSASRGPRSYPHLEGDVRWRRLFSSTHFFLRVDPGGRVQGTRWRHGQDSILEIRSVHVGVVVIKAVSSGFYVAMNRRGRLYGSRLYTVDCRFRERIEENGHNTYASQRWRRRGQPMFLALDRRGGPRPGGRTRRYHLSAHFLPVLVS
# FN deposit inh – fibronectin deposition inhibition; AH1F fibroblasts, Alexa488-fibronectin deposition fluorescence, overnight; inhibition, % at 12.6 µM; 0.086% of 350,000 active; AID 743247;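 active = mean inhibition across replicates of 30% or more, regardless of how many single replicates reach that level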;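 note: positive control wells lacked labelled fibronectin entirely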
#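 Assay system: AH1F fibroblasts / Quantity: 10000 cells per well / Medium: DMEM plus 2% serum, read in PBS / Reagent: labelled fibronectin 24 nM / Dosing: single dose, pinned / Times: 1 h cell attachment, overnight exposure to compound and label / Signal: fluorescence, ex 485 nm, em 525 nm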
# PGC1a acetyl inh – lowers PGC1a acetylation signal in U2OS cells; inhibition, % at 15.6 µM; 0.17% of 350,000 active; AlphaScreen anti-acetyl-lysine; with virally co-expressed GCN5 acetyltransferase; AID 651687;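 active = every replicate shows inhibition of at least 40%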;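 note: 0% = neutral control wells and 100% = positive control wells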
# Numbers without * were called inactive; . = no result shown. A selection: hits, their analogues and other compounds. The true share with any hit is near 2.2%.
SMILES,SIRT5 inh,ERAP1 HTS inh,FGF22 binding,FN deposit inh,PGC1a acetyl inh
CCOC(=O)C1CCCN(CCC(=O)Nc2cc(C)cc(C)c2)C1 (stereo not given),-5,-1,44*,-6,.
COc1ccc(NC(=O)Nc2cccc3c2O[C@H](CN(C)C(=O)Nc2ccc(OC)cc2)[C@H](C)CN([C@H](C)CO)C3=O)cc1,4,2,0,.,6
COc1ccc(NC(=O)N(C)C[C@H]2Oc3cc(C#CCC(C)C)ccc3S(=O)(=O)N([C@H](C)CO)C[C@H]2C)cc1,25*,-1,0,.,-19
COc1ccc(CN(C(=O)c2ccco2)c2ccc(C)c(C)c2)cc1,112*,0,0,.,-18
CO[C@@H]1CN(C)C(=O)c2cc(NS(C)(=O)=O)ccc2OC[C@@H](C)N(Cc2cccnc2)C[C@H]1C,.,.,.,3,19
Cc1noc(C)c1NC(=O)Nc1ccc2c(c1)CC(=O)N([C@H](C)CO)C[C@@H](C)[C@H](CN(C)Cc1ccncc1)O2,-4,-4,0,.,8
C[C@@H]1CN([C@H](C)CO)C(=O)c2cc(-c3ccc(F)cc3)cnc2O[C@@H]1CN(C)Cc1cncnc1,0,-6,0,5,6
COc1ccc(OC)c(CNS(=O)(=O)c2cc(-c3cc(C)no3)ccc2OC)c1,0,-4,0,-6,51*
O=C(NCc1cc(C(F)(F)F)cc(C(F)(F)F)c1)C1CC(c2ccccc2C(F)(F)F)=NO1 (stereo not given),.,.,.,4,.
CCCS(=O)(=O)N1CCN(S(=O)(=O)c2ccccc2[N+](=O)[O-])CC1,-1,-3,43*,7,.
COCCn1c(CCC(=O)O)ccc1-c1cccs1,8,-3,0,-5,-1
CN1CCN(C(=O)C[C@H]2C[C@H]3c4cc(NC(=O)C5CCOCC5)ccc4O[C@H]3[C@@H](CO)O2)CC1,-5,-1,.,-7,-16
CCOC(=O)c1ccc(NC(=O)O[C@H]2[C@H](OC(=O)Nc3ccccc3)[C@@H](OC(=O)Nc3ccccc3)[C@@H](OC)O[C@@H]2CO)cc1,20*,2,0,.,.
CCCNC(=O)N1CC2(C1)[C@H](c1ccccc1)[C@H](CO)N2C(=O)C1CC1,24*,2,0,.,7
Cc1ccc(S(=O)(=O)N(C)C[C@@H]2OCCCC[C@H](C)Oc3ccc(NS(=O)(=O)c4ccc(Cl)cc4)cc3C(=O)N([C@H](C)CO)C[C@H]2C)cc1,21*,2,0,-1,-14
Cc1cc(C(=O)Nc2cccc3c2O[C@@H](CN(C)Cc2ccc(Oc4ccccc4)cc2)[C@H](C)CN([C@@H](C)CO)C3=O)n(C)n1,2,3,-1,.,8
CN(C)CCCN(C(=O)c1ccco1)c1nc2ccc(F)cc2s1,19*,15,0,3,.
CCC(=O)Nc1ccc(-c2cc3ccccc3oc2=O)cc1,-1,-2,0,6,.
Cc1ccc(NC(=O)CSc2n[nH]c(N)n2)cc1S(=O)(=O)N1CCOCC1,-4,2,44*,2,-6
COCCNC(=O)c1cc2c(c(-c3cccc(-c4cccc(F)c4)c3)n1)[C@@H](CCO)N(S(=O)C(C)(C)C)C2 (stereo not given in full),-4,-10,0,.,.
O=C(c1cccc(-c2cncc3nccn23)c1)N1CCOCC1,-33,0,0,-4,-19
Cc1cc(C)cc(CSCC(=O)N/N=C/c2ccc(OCC(=O)NCc3ccco3)cc2)c1,20*,0,0,.,-10
COC(=O)c1c(C)[nH]c(C(=O)CN2CCOCC2)c1C,.,.,.,.,7
Cc1cccc(C(=O)Nc2ccc(C(=O)/C=C/c3cccnc3)cc2)c1,.,.,.,9,54*
COc1cc(CCC(=O)N2CCN(c3ccccc3)CC2)cc(OC)c1OC,29*,3,0,-2,.
SMILES,SIRT5 inh,ERAP1 HTS inh,FGF22 binding,FN deposit inh,PGC1a acetyl inh
CNC[C@@H](CC1CCCCC1)NC[C@H](CC(C)C)NCCc1cccc(C(F)(F)F)c1,.,0,0,62*,88*
CO[C@H]1CN(C)C(=O)c2cc(NC(=O)NC(C)C)ccc2OC[C@H](C)N(CC2CC2)C[C@@H]1C,-4,0,0,-3,-3
Nc1ncc([N+](=O)[O-])c(N2CCCCCC2)n1,.,4,0,8,53*
CC(=O)N(C)C[C@@H]1Oc2cc(C#Cc3cccnc3)ccc2S(=O)(=O)N([C@H](C)CO)C[C@@H]1C,1,0,0,-7,7
O=C(N[C@H]1CC[C@H](CCNS(=O)(=O)c2ccccc2Cl)O[C@@H]1CO)c1ccccc1,18*,3,0,.,3
CC(C)c1ccc(NC(=O)COc2ccccn2)cc1,-5,0,43*,-13,6
COc1ccc(OCC(=O)N/N=C/C=C/c2ccccc2)cc1,0,0,43*,-10,-6
Cn1c2ccccc2c(=O)c2cc(NCCCN3CCOCC3)ccc21,-35,52*,0,16,13
C[C@@H]1CN([C@H](C)CO)C(=O)c2cc(NC(=O)Nc3ccc(F)cc3)ccc2O[C@@H]1CN(C)S(=O)(=O)c1ccc(F)cc1,6,3,0,.,3
Cc1[nH][nH]c(=O)c1C=NCc1cccnc1,4,0,44*,-5,.
O=C(O)c1cc(NN=C2c3ccccc3-c3ccccc32)ccc1Cl,-14,31*,0,-3,-2
CC(C)CC#Cc1ccc([C@@H]2[C@H]3CN(C(=O)Nc4ccccc4)CCCCN3[C@H]2CO)cc1,16*,-2,-1,-13,-26
O=C(CSc1nc2ccccc2c(=O)n1-c1ccccc1F)NC1CC1,0,-6,0,-11,.
C#CCN(C[C@@H]1[C@@H](OC(=O)NCc2ccc(OC)c(OC)c2)[C@@H](OC(=O)NCc2ccc(OC)c(OC)c2)Cn2c(=O)ccc(=O)n21)S(=O)(=O)c1ccc(C)cc1,-5,3,0,2,1
C[C@H](CO)N1C[C@H](C)[C@@H](CN(C)S(=O)(=O)c2cn(C)cn2)Oc2ccc(NC(=O)CCC(F)(F)F)cc2CC1=O,.,.,0,.,9
CCn1cc(C(=O)OC)c(=O)c2cc(S(=O)(=O)N(C)C3CCCCC3)ccc21,27*,-3,0,-14,-22
c1ccc2nc(SCc3cn4ccccc4n3)cnc2c1,0,0,43*,8,.
COc1ccc(-c2[nH]ncc2CN(CCO)CC23CC4CC(CC(C4)C2)C3)c(OC)c1,24*,3,0,17,-1
